Source: ChEMBL document CHEMBL4765256, “Structural features and functional activities of benzimidazoles as NOD2 antagonists” (Eur J Med Chem, 2020)
The source made the active and inactive calls. No cut-off for these calls is given here.

How the values were obtained:
[1] = target: T1, Nucleotide-binding oligomerization domain-containing protein 2 (Homo sapiens, UniProt Q9HC29); test: Antagonist activity at human NOD2 expressed in HEK293 cells assessed as reduction in MDP-induced NF-kappaB activation at 10 uM preincubated for 1 hr followed by MDP stimulation and measured after 18 hrs by SEAP reporter gene based spectrophotometric analysis; assay type: cell-based; conditions: time 19.0 hrs
Summary of the method: (§1)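 HEK-Blue NOD1 or NOD2 reporter cells (5 × 10^5 cells/mL, passages 7–12) pre-treated 1 h with 10 µM compound. Then 100 nM C12-iE-DAP (NOD1) or 2 µM MDP (NOD2) for 18 h at 37 °C, 5% CO2. Secreted SEAP read at 620 nm. DMSO ≤0.1% vehicle control. Duplicates, three biological replicates.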

[2] = target: T2, Nucleotide-binding oligomerization domain-containing protein 1 (Homo sapiens) (UniProt Q9Y239); test: Antagonist activity at human NOD1 expressed in HEK293 cells assessed as reduction in C12-iE-DAP-induced NF-kappaB activation at 10 uM preincubated for 1 hr followed by C12-iE-DAP stimulation and measured after 18 hrs by SEAP reporter gene based spectrophotometric analysis; assay type: cell-based; conditions: time 19.0 hrs; summary of the method: as §1
T2 sequence (whole entry): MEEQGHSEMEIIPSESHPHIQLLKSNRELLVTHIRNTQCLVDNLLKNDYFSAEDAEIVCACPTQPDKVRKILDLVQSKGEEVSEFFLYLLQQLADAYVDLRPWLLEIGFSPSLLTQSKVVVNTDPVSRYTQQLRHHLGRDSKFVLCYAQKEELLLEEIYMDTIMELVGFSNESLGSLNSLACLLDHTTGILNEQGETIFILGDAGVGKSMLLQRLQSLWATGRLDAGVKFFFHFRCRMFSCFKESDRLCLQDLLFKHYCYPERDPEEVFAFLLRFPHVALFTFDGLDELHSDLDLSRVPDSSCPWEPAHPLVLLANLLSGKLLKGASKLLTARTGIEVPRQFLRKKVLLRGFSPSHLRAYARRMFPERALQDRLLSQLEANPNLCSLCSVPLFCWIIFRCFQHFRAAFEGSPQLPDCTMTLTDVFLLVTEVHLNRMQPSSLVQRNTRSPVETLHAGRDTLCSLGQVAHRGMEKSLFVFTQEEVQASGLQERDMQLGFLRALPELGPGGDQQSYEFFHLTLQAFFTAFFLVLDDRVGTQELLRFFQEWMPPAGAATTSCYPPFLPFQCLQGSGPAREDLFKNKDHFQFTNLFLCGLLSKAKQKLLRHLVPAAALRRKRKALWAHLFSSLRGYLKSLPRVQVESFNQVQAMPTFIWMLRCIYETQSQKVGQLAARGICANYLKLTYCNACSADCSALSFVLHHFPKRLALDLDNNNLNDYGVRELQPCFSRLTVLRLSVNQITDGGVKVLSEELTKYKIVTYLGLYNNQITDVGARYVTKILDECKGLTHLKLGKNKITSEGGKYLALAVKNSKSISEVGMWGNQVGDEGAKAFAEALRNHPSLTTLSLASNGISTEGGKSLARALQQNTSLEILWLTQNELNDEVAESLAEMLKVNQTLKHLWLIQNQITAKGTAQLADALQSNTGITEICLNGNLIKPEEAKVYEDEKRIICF

[3] = test system: HEK293; test: Cytotoxicity against human HEK293 cells expressing human NOD2 assessed as reduction in metabolic activity at 20 uM incubated for 18 hrs by MTS assay; assay type: ADME, cell-based; conditions: hek293, 18 h
Summary of the method: (§2)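 HEK-Blue NOD1 or NOD2 cells seeded at 1 × 10^4 cells/well in triplicate. Treated 18 h with 20 µM compound or 0.1% DMSO vehicle. Metabolic activity read by MTS (CellTiter 96 AQueous One) and expressed relative to vehicle control. Mean ± SD of three biological replicates.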

[4] = test system: HEK293; test: Cytotoxicity against human HEK293 cells expressing human NOD1 assessed as reduction in metabolic activity at 20 uM incubated for 18 hrs by MTS assay; assay type: ADME, cell-based; conditions: hek293, 18 h; summary of the method: as §2
[5] = target: T3, Nucleotide-binding oligomerization domain-containing protein 1 (Homo sapiens, UniProt Q9Y239); test: Antagonist activity at human NOD1 expressed in HEK293 cells assessed as reduction in C12-iE-DAP-induced NF-kappaB activation preincubated for 1 hr followed by C12-iE-DAP stimulation and measured after 18 hrs by SEAP reporter gene based spectrophotometric analysis; assay type: cell-based
T3 sequence (Q9Y239 whole entry): T2 sequence (whole entry)

[6] = target: T1, Nucleotide-binding oligomerization domain-containing protein 2; test: Antagonist activity at human NOD2 expressed in HEK293 cells assessed as reduction in MDP-induced NF-kappaB activation preincubated for 1 hr followed by MDP stimulation and measured after 18 hrs by SEAP reporter gene based spectrophotometric analysis; assay type: cell-based
Summary of the method: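 Dose–response in HEK-Blue NOD2 and NOD1 cells (5 × 10^5 cells/mL): 1 h pre-treatment with 0.3125–20 µM antagonist, then 2 µM MDP or 100 nM C12-iE-DAP respectively, 18 h incubation. SEAP absorbance read at 620 nm. IC50 fitted by non-linear regression. Duplicates, three biological replicates, DMSO ≤0.1%.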

[7] = test system: THP-1; test: Antagonist activity at NOD2/TLR4 in human THP-1 cells assessed as reduction in MDP/LPS-induced TNF-alpha secretion at 20 uM preincubated for 1 hr followed by MDP/LPS stimulation and measured after 20 hrs by ELISA; assay type: cell-based; conditions: filed as antagonist, time 21.0 hrs
Summary of the method: (§3)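 Synergy setting in THP-1 cells: 1 h pre-treatment with 20 µM compound, then 10 µM MDP or C12-iE-DAP plus 1 ng/mL E. coli O127:B8 LPS for 20 h. Supernatant TNF-α by sandwich ELISA, detection limit 4 pg/mL. DMSO vehicle ≤0.2%. Duplicates from three independent experiments, mean ± SD, Dunnett test against agonist+LPS-treated cells.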

[8] = test system: THP-1; test: Cytotoxicity against human THP-1 cells assessed as […] dehydrogenase leakage at 20 uM incubated for 18 hrs; assay type: cell-based; conditions: thp-1, 18 h
Summary of the method: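 THP-1 cells treated 18 h with compound at up to 20 µM. Lactate dehydrogenase released into cell-free supernatant measured with a colorimetric kit, results given as OD.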

[9] = target: T2, Nucleotide-binding oligomerization domain-containing protein 1 (Homo sapiens); test: Antagonist activity at NOD1 in human THP-1 cells assessed as reduction in C12-iE-DAP-induced IL-8 secretion at 20 uM preincubated for 1 hr followed by C12-iE-DAP stimulation and measured after 20 hrs by ELISA; assay type: cell-based; conditions: filed as antagonist, time 21.0 hrs
Summary of the method: (§4)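 THP-1 cells at 10^6 cells/mL in 24-well cultures, passages 3–12. Pre-treated 1 h with 20 µM compound, then 10 µM MDP (NOD2) or 10 µM C12-iE-DAP (NOD1) added, 20 h at 37 °C, 5% CO2. Triplicate wells, DMSO ≤0.2% as vehicle control. Supernatant IL-8 by sandwich ELISA, detection limit 15.6 pg/mL. Mean ± SD of duplicates from three independent experiments, Dunnett test.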

[10] = test system: THP-1; test: Antagonist activity at NOD in human THP-1 cells assessed as increase in TNF-alpha secretion at 20 uM; assay type: cell-based
Summary of the method: (§5)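 THP-1 cells at 10^6 cells/mL in RPMI 1640 with 10% heat-inactivated FCS, passages 3–12, exposed to 20 µM compound alone (no NOD agonist). IL-8 and TNF-α in cell-free supernatants measured by sandwich ELISA, reported in pg/mL. Detection limits were 15.6 pg/mL for IL-8 and 4 pg/mL for TNF-α. DMSO vehicle control, not above 0.2% final.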

[11] = test system: THP-1; test: Antagonist activity at NOD1/TLR4 in human THP-1 cells assessed as reduction in C12-iE-DAP/LPS-induced TNF-alpha secretion at 20 uM preincubated for 1 hr followed by C12-iE-DAP/LPS stimulation and measured after 20 hrs by ELISA; assay type: cell-based; conditions: time 21.0 hrs; summary of the method: as §3
[12] = test system: THP-1; test: Antagonist activity at NOD in human THP-1 cells assessed as increase in IL-8 secretion at 20 uM; assay type: cell-based; summary of the method: as §5
[13] = target: T1, Nucleotide-binding oligomerization domain-containing protein 2; test: Antagonist activity at NOD2 in human THP-1 cells assessed as reduction in MDP-induced IL-8 secretion at 20 uM preincubated for 1 hr followed by MDP stimulation and measured after 20 hrs by ELISA; assay type: cell-based; conditions: filed as antagonist, time 21.0 hrs; summary of the method: as §4

T1 sequence (Q9HC29 whole entry, the tested form may be a part): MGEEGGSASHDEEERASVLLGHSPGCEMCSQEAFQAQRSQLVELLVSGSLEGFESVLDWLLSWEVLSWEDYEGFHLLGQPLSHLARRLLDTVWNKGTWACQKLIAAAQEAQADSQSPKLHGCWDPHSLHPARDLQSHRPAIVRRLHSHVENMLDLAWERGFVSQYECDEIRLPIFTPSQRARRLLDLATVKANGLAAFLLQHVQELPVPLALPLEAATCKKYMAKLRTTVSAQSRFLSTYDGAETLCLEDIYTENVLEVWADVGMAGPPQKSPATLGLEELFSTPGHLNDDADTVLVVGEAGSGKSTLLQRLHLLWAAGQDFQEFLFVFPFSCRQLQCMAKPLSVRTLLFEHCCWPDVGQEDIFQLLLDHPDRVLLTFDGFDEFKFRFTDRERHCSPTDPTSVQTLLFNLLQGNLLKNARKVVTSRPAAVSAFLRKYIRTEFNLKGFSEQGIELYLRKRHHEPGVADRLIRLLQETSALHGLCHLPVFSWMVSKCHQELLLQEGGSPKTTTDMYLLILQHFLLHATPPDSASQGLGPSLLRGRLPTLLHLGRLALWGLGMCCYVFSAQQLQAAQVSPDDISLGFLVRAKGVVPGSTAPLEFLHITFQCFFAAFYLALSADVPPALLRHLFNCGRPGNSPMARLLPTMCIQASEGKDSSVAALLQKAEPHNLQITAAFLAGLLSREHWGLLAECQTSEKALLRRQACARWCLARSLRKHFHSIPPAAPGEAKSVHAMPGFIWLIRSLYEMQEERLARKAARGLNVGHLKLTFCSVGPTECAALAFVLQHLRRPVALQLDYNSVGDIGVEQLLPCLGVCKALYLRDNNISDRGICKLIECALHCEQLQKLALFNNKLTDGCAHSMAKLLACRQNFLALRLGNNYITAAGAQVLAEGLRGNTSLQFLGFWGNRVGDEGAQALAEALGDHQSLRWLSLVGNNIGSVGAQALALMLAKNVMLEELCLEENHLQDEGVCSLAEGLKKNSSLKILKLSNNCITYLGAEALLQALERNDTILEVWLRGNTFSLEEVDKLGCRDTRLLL

| SMILES | Activity [1] | Activity [2] | Activity [3] | Activity [4] | IC50 [5] [µM] | IC50 ([6]; read-out: IC50) [µM] | Activity ([1]; filed as antagonist) | Activity ([2]; filed as antagonist) | also measured |
| --- | --- | --- | --- | --- | --- | --- | --- | --- | --- |
| Cl.O=C(Cn1c(CCNC(=O)C2CCNCC2)nc2ccccc21)Nc1ccc2c(c1)CCC2 | inactive | inactive | Non-Toxic | Non-Toxic | – | – | – | – | – |
| O=C(Cc1ccncc1)NCCc1nc2ccccc2n1CC(=O)Nc1ccc2c(c1)CCC2 | inactive | inactive | Non-Toxic | Non-Toxic | 42.3 | 25.9 | – | – | – |
| O=C(Cn1c(CCNC(=O)c2ccncc2)nc2ccccc21)Nc1ccc2c(c1)CCC2 | inactive | inactive | Non-Toxic | Non-Toxic | – | – | – | – | – |
| CN(CCCc1nc2ccccc2n1CC(=O)Nc1ccc2c(c1)CCC2)S(=O)(=O)c1ccccc1 | – | – | Non-Toxic | Non-Toxic | 1.66 | 5.08 | – | – | – |
| O=C(Cn1c(CCCNC(=O)c2ccccc2)nc2ccccc21)Nc1ccc2c(c1)CCC2 | – | – | Non-Toxic | Non-Toxic | 17.7 | 5.7 | Active | Active | Activity [7]: Active; Activity [8]: Non-Toxic; Activity [9]: Active; Activity [10]: inactive; Activity [11]: inactive; Activity [12]: inactive; Activity [13]: Active |
| CN(C)c1cccc2c(S(=O)(=O)N(C)CCc3nc4ccccc4n3CC(=O)Nc3ccc4c(c3)CCC4)cccc12 | – | – | Non-Toxic | Non-Toxic | 3.08 | > 20 | – | – | – |
| O=C(CCc1nc2ccccc2n1CC(=O)Nc1ccc2c(c1)CCC2)Nc1ccccc1 | – | – | Non-Toxic | Non-Toxic | 12.4 | 8.8 | Active | Active | – |
| O=C(Cn1c(CCNCc2ccccc2)nc2ccccc21)Nc1ccc2c(c1)CCC2 | – | – | Toxic | Toxic | 30.7 | 4.76 | Active | Active | – |
| CC(C)(C)OC(=O)N1CCC(C(=O)NCCc2nc3ccccc3n2CC(=O)Nc2ccc3c(c2)CCC3)CC1 | – | – | Non-Toxic | Non-Toxic | 13.3 | 10.6 | Active | Active | – |
| Cc1ccc(S(=O)(=O)n2c(N)nc3ccccc32)cc1 | – | – | Non-Toxic | Non-Toxic | – | – | – | Active | Activity [9]: Active; Activity ([11]; filed as antagonist): Active |
| CN(CCc1nc2ccccc2n1CC(=O)Nc1ccc2c(c1)CCC2)S(=O)(=O)c1ccccc1 | – | – | Non-Toxic | Non-Toxic | 2.56 | 0.63 | – | – | – |
| O=C(Cn1c(CCNCc2ccncc2)nc2ccccc21)Nc1ccc2c(c1)CCC2 | inactive | inactive | Non-Toxic | Non-Toxic | 27.8 | 22.9 | – | – | – |
| O=C(Cn1c(CCCNS(=O)(=O)c2ccccc2)nc2ccccc21)Nc1ccc2c(c1)CCC2 | – | – | Non-Toxic | Non-Toxic | 9.25 | 5.12 | – | – | – |
| O=C(Cn1c(CCNS(=O)(=O)c2cccnc2)nc2ccccc21)Nc1ccc2c(c1)CCC2 | – | – | Non-Toxic | Non-Toxic | 32 | 16.4 | Active | Active | – |
| O=C(Cn1c(CNC(=O)c2ccccc2)nc2ccccc21)Nc1ccc2c(c1)CCC2 | inactive | inactive | Non-Toxic | Non-Toxic | – | – | – | – | – |
| O=C(Cn1c(CCNC(=O)c2cccnc2)nc2ccccc21)Nc1ccc2c(c1)CCC2 | inactive | inactive | Non-Toxic | Non-Toxic | – | – | – | – | IC50 ([6]; hek293): Not Active |
